Assay results published in paper PMC5384886 (International Journal for Parasitology: Drugs and Drug …, 2017).
Like-named read-outs stand apart in the source and are kept apart here. One block for each compound: values may come before it.

What was measured:
[1] = tested on: Pf3D7 (chloroquine-sensitive) strain; assay: In vitro P. falciparum whole cell assay; type: cell-based; conditions: Plasmodium falciparum, 72 h, read-out: Pf3D7 IC50
Summary of the method: (§1)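 Parasites synchronised to 95% ring stage with 5% sorbitol. Stocks: chloroquine in water, test compounds and dihydroartemisinin in DMSO, diluted in incomplete 1640 medium. Ring-stage cultures (1% parasitaemia, 2% haematocrit) exposed to serial dilutions for 72 h at 37 °C. Growth read by SYBR Green I fluorescence. IC50 from a sigmoidal growth fit.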

[2] = tested on: adult S. japonicum; assay: In vitro assay for drug effect on adult S. japonicum; type: cell-based, Schistosoma japonicum; conditions: 72 h
Summary of the method: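 Adult worms taken from infected mice 34–38 days post-infection, perfused with ice-cold heparinised HBSS, rinsed three times. Kept in RPMI 1640 with 10% calf serum, penicillin, streptomycin and amphotericin B. Four worm pairs per well, 2 h preincubation at 37 °C, 5% CO2, then compound at final 10 or 5 μg/mL; DMSO control. Scored at 24, 48, 72 h; death = no sucker/body movement for 2 min.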

[3] = tested on: juvenile S. japonicum (schistosomula); assay: In vitro assay for drug effect on juvenile S. japonicum; type: cell-based, Schistosoma japonicum; conditions: 10 μg/mL
Summary of the method: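 Cercariae mechanically transformed to schistosomula and kept in RPMI 1640 with 5% FBS, 100 IU/mL penicillin and 100 μg/mL streptomycin at 37 °C, 5% CO2. 50 schistosomula/well exposed to compound at final 10 μg/mL for 72 h, in duplicate, with DMSO negative control. Activity, survival time, mortality and morphology scored microscopically at 12, 24, 48 and 72 h.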

[4] = tested on: β-hematin formation; assay: Inhibition assay of β-hematin formation; type: biochemical; conditions: for β-Hematin % Inhibition: at a concentration of 100 μM; for IC50: read-out: β-Hematin IC50
Summary of the method: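 NP-40 detergent-mediated β-hematin assay. Compound in DMSO plus NP-40 and water. Hematin was dissolved in DMSO (25 mM stock) and suspended in acetate buffer (pH 4.8; final 0.5 M). Incubated 4 h at 37 °C. Controls: DMSO (negative), chloroquine and amodiaquine (100 μM final). Pyridine-ferrichrome read-out: 5% v/v final pyridine, HEPES pH 7.4, extra acetone, 405 nm. % inhibition at 100 μM; IC50 from concentration series; triplicate, repeated twice.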

[5] = tested on: PfDd2 (chloroquine-resistant) strain; assay: In vitro P. falciparum whole cell assay; type: cell-based; conditions: Plasmodium falciparum, 72 h, read-out: PfDd2 IC50
Summary of the method: as §1

[6] = Cytotoxicity assay on WI38 cells; type: cell-based, human; conditions: human, WI38 cells (human embryonic lung fibroblasts)
Summary of the method: (§2)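 WI38 cells harvested at log phase and seeded at 10 000/well in DMEM or MEM with 10% FBS and 1% penicillin-streptomycin. After 12 h adherence at 37 °C, 5% CO2, 2-fold dilutions (final 50 to 1.57 μM) were added in triplicate for 2 days. MTT read-out: 4 h, DMSO solubilisation, 490 nm. CC50 is the mean of two independent experiments. SI = CC50/IC50 for each Pf strain.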

[7] = tested on: human embryonic lung fibroblast WI38; assay: Cytotoxicity assay on WI38 cells; type: cell-based; conditions: for SI CC50/IC50 (Pf3D7): CC50 WI38 / IC50 Pf3D7; for SI CC50/IC50 (PfDd2): CC50 WI38 / IC50 PfDd2
Summary of the method: as §2

Compound: CCCCNC[C@@H](O)Cn1c2ccc(Cl)cc2c2cc(Cl)ccc21 [(R)-7, (R)-1-(butylamino)-3-(3,6-dichloro-9H-carbazol-9-yl)propan-2-ol]
- IC50 [1]: 344 ± 54 nM
- Adult S. japonicum worm-killing ([2]; 5 μg/mL): +
- Adult S. japonicum worm-killing ([2]; 10 μg/mL): +
- Juvenile S. japonicum worm-killing [3]: +
- β-Hematin % Inhibition [4]: 75.13%
- IC50 [4]: 119000 ± 7140 nM
- IC50 [5]: 172 ± 32 nM
- CC50 at 2 days [6]: 7690 nM
- SI CC50/IC50 (Pf3D7) [7]: 22
- SI CC50/IC50 (PfDd2) [7]: 45

Compound: CCCCCCNCC(O)Cn1c2ccc(Cl)cc2c2cc(Cl)ccc21 (stereo not drawn) [Compound 9, 1-(3,6-Dichloro-9H-carbazol-9-yl)-3-(hexylamino)propan-2-ol]
- IC50 [1]: 274 ± 63 nM
- Adult S. japonicum worm-killing ([2]; 5 μg/mL): ±
- Adult S. japonicum worm-killing ([2]; 10 μg/mL): +
- Juvenile S. japonicum worm-killing [3]: +
- β-Hematin % Inhibition [4]: 81.85%
- IC50 [4]: 55000 ± 5870 nM
- IC50 [5]: 47 ± 10 nM
- CC50 at 2 days [6]: 5920 nM
- SI CC50/IC50 (Pf3D7) [7]: 22
- SI CC50/IC50 (PfDd2) [7]: 126

- IC50 [1]: 1290 ± 329 nM
Compound: OC(CN1CCOCC1)Cn1c2ccc(Cl)cc2c2cc(Cl)ccc21 (stereo not drawn) [Compound 5, 1-(3,6-Dichloro-9H-carbazol-9-yl)-3-morpholinopropan-2-ol]
- β-Hematin % Inhibition [4]: 0%

Compound: CCN(CC)CCCC(C)Nc1ccnc2cc(Cl)ccc12 (stereo not drawn) [Chloroquine, reference compound]
- IC50 [1]: 15 ± 8 nM
- β-Hematin % Inhibition [4]: 97.8%
- IC50 [4]: 61000 ± 5550 nM
- IC50 ([4]; listed as chloroquine): 61000 nM
- IC50 [5]: 231 ± 24 nM

Compound: OC(CN1CCCCC1)Cn1c2ccc(Cl)cc2c2cc(Cl)ccc21 (stereo not drawn) [Compound 4, 1-(3,6-Dichloro-9H-carbazol-9-yl)-3-(piperidin-1-yl)propan-2-ol]
- Adult S. japonicum worm-killing ([2]; 10 μg/mL): +

Compound: CCCCCCCNCC(O)Cn1c2ccc(Cl)cc2c2cc(Cl)ccc21 (stereo not drawn) [Compound 10, 1-(3,6-Dichloro-9H-carbazol-9-yl)-3-(heptylamino)propan-2-ol]
- IC50 [1]: 179 ± 44 nM
- Adult S. japonicum worm-killing ([2]; 5 μg/mL): ±
- Adult S. japonicum worm-killing ([2]; 10 μg/mL): +
- Juvenile S. japonicum worm-killing [3]: +
- β-Hematin % Inhibition [4]: 74.74%
- IC50 [4]: 91600 ± 4670 nM
- IC50 [5]: 54 ± 10 nM
- CC50 at 2 days [6]: 5140 nM
- SI CC50/IC50 (Pf3D7) [7]: 28
- SI CC50/IC50 (PfDd2) [7]: 95

Compound: CCCCNC[C@H](O)Cn1c2ccc(Cl)cc2c2cc(Cl)ccc21 [(S)-7, (S)-1-(butylamino)-3-(3,6-dichloro-9H-carbazol-9-yl)propan-2-ol]
- IC50 [1]: 378 ± 91 nM
- Adult S. japonicum worm-killing ([2]; 5 μg/mL): +
- Adult S. japonicum worm-killing ([2]; 10 μg/mL): +
- Juvenile S. japonicum worm-killing [3]: +
- β-Hematin % Inhibition [4]: 80.09%
- IC50 [4]: 106000 ± 8420 nM
- IC50 [5]: 112 ± 30 nM
- CC50 at 2 days [6]: 9340 nM
- SI CC50/IC50 (Pf3D7) [7]: 24
- SI CC50/IC50 (PfDd2) [7]: 83

Compound: C[C@H]1[C@@H](O)O[C@@H]2O[C@@]3(C)CC[C@H]4[C@H](C)CC[C@@H]1[C@@]24OO3 [Dihydroartemisinin, reference compound]
- IC50 [5]: 5 ± 0.2 nM

Compound: O=C(C1CCCCC1)N1CC(=O)N2CCc3ccccc3C2C1 (stereo not drawn) [Praziquantel, reference compound]
- Adult S. japonicum worm-killing ([2]; 5 μg/mL): +
- Adult S. japonicum worm-killing ([2]; 10 μg/mL): +

- IC50 [4]: 15900 ± 1290 nM
Compound: CCN(CC)Cc1cc(Nc2ccnc3cc(Cl)ccc23)ccc1O [Amodiaquine, reference compound]
- β-Hematin % Inhibition [4]: 100%

Compound: CCCCCCCCNCC(O)Cn1c2ccc(Cl)cc2c2cc(Cl)ccc21 (stereo not drawn) [Compound 11, 1-(3,6-Dichloro-9H-carbazol-9-yl)-3-(octylamino)propan-2-ol]
- IC50 [1]: 132 ± 59 nM
- Adult S. japonicum worm-killing ([2]; 5 μg/mL): ±
- Adult S. japonicum worm-killing ([2]; 10 μg/mL): +
- Juvenile S. japonicum worm-killing [3]: +
- β-Hematin % Inhibition [4]: 50.59%
- IC50 [4]: 65400 ± 4900 nM
- IC50 [5]: 54 ± 6 nM
- CC50 at 2 days [6]: 3770 nM
- SI CC50/IC50 (Pf3D7) [7]: 29
- SI CC50/IC50 (PfDd2) [7]: 70

- IC50 [1]: 2670 ± 870 nM
Compound: OC(CN1CCCC1)Cn1c2ccc(Cl)cc2c2cc(Cl)ccc21 (stereo not drawn) [Compound 3, 1-(3,6-Dichloro-9H-carbazol-9-yl)-3-(pyrrolidin-1-yl)propan-2-ol]
- Adult S. japonicum worm-killing ([2]; 10 μg/mL): +
- β-Hematin % Inhibition [4]: 10.76%
